Data taken from ChEMBL document CHEMBL2062472, “N-(2-oxo-3-oxetanyl)carbamic acid esters as N-acylethanolamine acid amidase inhibitors: synthesis and structure-activity and structure-property relationships” (J Med Chem, 2012).

Key:
[1] = biological target: T1, N-acylethanolamine-hydrolyzing acid amidase (Rattus norvegicus, UniProt Q5KTC7); assay: Inhibition of rat recombinant NAAA expressed in HEK293 cells using heptadecenoylethanolamide as substrate after 30 mins by LC/MS analysis; assay type: cell-based
T1 sequence (Q5KTC7 whole entry): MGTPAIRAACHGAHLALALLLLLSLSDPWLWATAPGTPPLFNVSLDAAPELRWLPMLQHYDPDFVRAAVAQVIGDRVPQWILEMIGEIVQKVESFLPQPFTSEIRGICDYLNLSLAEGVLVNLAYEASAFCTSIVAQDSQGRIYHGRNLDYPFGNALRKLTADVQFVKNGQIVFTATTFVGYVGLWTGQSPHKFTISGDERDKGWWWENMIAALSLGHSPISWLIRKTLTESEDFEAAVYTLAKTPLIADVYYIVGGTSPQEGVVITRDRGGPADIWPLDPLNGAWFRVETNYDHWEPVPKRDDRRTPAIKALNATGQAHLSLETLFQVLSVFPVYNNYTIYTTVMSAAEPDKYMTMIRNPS
Summary of the method: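 Recombinant rat NAAA incubated 30 min at 37 °C in 50 mM sodium hydrogen phosphate buffer pH 5.0 containing 0.1% Triton X-100, 3 mM DTT and heptadecenoylethanolamide substrate (50 mM as printed). The reaction was stopped with cold methanol containing 1 nmol heptadecanoic acid. Product was measured by LC/MS with negative ESI, selected ion monitoring at m/z 267.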

[2] = Apparent half life of the compound in 50% v/v rat plasma by HPLC analysis in presence of EDTA; assay type: ADME, cell-free; conditions: 50% v/v plasma, with EDTA, read-out: t1/2(app)
Summary of the method: (§1)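 Rat or human plasma at 50% (v/v) was preincubated with BNPP, eserine, PMSF, EDTA or vehicle, then compound was added and kept at 37 °C. Aliquots taken at regular time points were quenched with 2 volumes of CH3CN, centrifuged, and analysed by RP-HPLC. Apparent t1/2 came from log[compound]-vs-time regression.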

[3] = Apparent half life of the compound in 50% v/v human plasma by HPLC analysis in presence of EDTA; assay type: ADME, cell-free; conditions: 50% v/v plasma, with EDTA, read-out: t1/2(app); summary of the method: as §1
Albumin = Albumin (Bos taurus, UniProt P02769); assay: Apparent half life of the compound in bovine serum albumin in phosphate-buffered saline at pH 7.4; assay type: ADME; conditions: cattle, read-out: t1/2(app)
Summary of the method: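 Compound incubated at 5–100 μM final (1% DMSO) at 37 °C in 20 mg/mL bovine serum albumin in PBS pH 7.4. Aliquots were quenched with 2 volumes of CH3CN, centrifuged, and analysed by RP-HPLC. Apparent t1/2 came from pseudo-first-order regression of log[compound] vs time.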

[4] = Apparent Half life of the compound in 0.01 M phosphate buffer at pH 5 in presence of 3 mM DTT; conditions: read-out: t1/2(app)
[5] = Apparent half life of the compound in 50% v/v rat plasma by HPLC analysis in presence of PMSF; assay type: ADME, cell-free; conditions: 50% v/v plasma, with PMSF, read-out: t1/2(app); summary of the method: as §1
[6] = Apparent half life of the compound in 50% v/v human plasma by HPLC analysis in presence of BNPP; assay type: ADME, cell-free; conditions: 50% v/v plasma, with BNPP, read-out: t1/2(app); summary of the method: as §1
[7] = Apparent half life of the compound in 50% v/v human plasma by HPLC analysis in presence of PMSF; assay type: ADME, cell-free; conditions: 50% v/v plasma, with PMSF, read-out: t1/2(app); summary of the method: as §1
[8] = Apparent half life of the compound in 50% v/v rat plasma by HPLC analysis in presence of eserine; assay type: ADME, cell-free; conditions: 50% v/v plasma, with eserine, read-out: t1/2(app); summary of the method: as §1
[9] = Apparent half life of the compound in 50% v/v rat plasma by HPLC analysis in presence of BNPP; assay type: ADME, cell-free; conditions: 50% v/v plasma, with BNPP, read-out: t1/2(app); summary of the method: as §1
[10] = Apparent half life of the compound in 50% v/v human plasma by HPLC analysis in presence of eserine; assay type: ADME, cell-free; conditions: 50% v/v plasma, with eserine, read-out: t1/2(app); summary of the method: as §1
[11] = Apparent half life of the compound in 50% v/v human plasma by HPLC analysis; assay type: ADME, cell-free; conditions: 50% v/v plasma, read-out: t1/2(app); summary of the method: as §1
[12] = Apparent half life of the compound in 50% v/v rat plasma by HPLC analysis; assay type: ADME, cell-free; conditions: 50% v/v plasma, read-out: t1/2(app); summary of the method: as §1
[13] = Apparent Half life of the compound in 0.01 M phosphate buffer at pH 5; assay type: physicochemical; conditions: read-out: t1/2(app)
Summary of the method: (§2)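 Compound (from DMSO stock; 1% DMSO final) incubated at 1–100 μM final at 37 °C with shaking, ionic strength 0.15 M, in 0.01 M PBS pH 7.4 or 0.01 M phosphate buffer pH 5.0. Aliquots taken over time were analysed by RP-HPLC. Apparent t1/2 came from pseudo-first-order rate constants (linear regression of log[compound] vs time), reported as mean ± SD of three experiments.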

[14] = Apparent half life of the compound in rat plasma by HPLC analysis; assay type: ADME, cell-free; conditions: read-out: t1/2(app) (converted)
Summary of the method: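 Pooled heparinized plasma from male Wistar rats was diluted to 80% (v/v) with PBS pH 7.4. Compound was added at 5–100 μM final (1% DMSO) and incubated at 37 °C with shaking. Aliquots were quenched with 2 volumes of CH3CN, centrifuged, and analysed by RP-HPLC. t1/2 came from log[compound]-vs-time regression, as mean ± SD of three experiments.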

[15] = Apparent Half life of the compound in 0.01 M phosphate-buffered saline at pH 7.4; assay type: physicochemical; conditions: read-out: t1/2(app); summary of the method: as §2
[16] = Drug degradation in 0.01 M phosphate-buffered saline at pH 7.4 assessed as N-acylated L-serine product formation by HPLC-UV-MS analysis; assay type: physicochemical; conditions: buffer
Summary of the method: (§3)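 Compound incubated at 37 °C in 0.01 M phosphate buffer pH 5.0 or 0.01 M PBS pH 7.4 (μ = 0.15 M; 1% DMSO) for up to 3 days. Degradation products were followed by RP-HPLC-UV and ESI-MS on a C18 column with acetonitrile/10 mM ammonium acetate (pH 7.0) mobile phase. Products were quantified against calibration curves of pure standards.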

[17] = Drug degradation in 0.01 M phosphate buffer at pH 5 assessed as N-acylated L-serine product formation by HPLC-UV-MS analysis; assay type: physicochemical; summary of the method: as §3
[18] = Drug degradation in 0.01 M phosphate buffer at pH 5 assessed as time required for O-(2-naphthoyl)-L-serine product formation by HPLC-UV-MS analysis; assay type: physicochemical; summary of the method: as §3
[19] = Drug degradation in 0.01 M phosphate-buffered saline at pH 7.4 assessed as N-(2-Naphthoyl)-L-serine product formation by HPLC-UV-MS analysis; assay type: physicochemical; conditions: buffer; summary of the method: as §3
[20] = Drug degradation in 0.01 M phosphate buffer at pH 5 assessed as 2-Naphtholic acid product formation at > 2 hrs by HPLC-UV-MS analysis; assay type: physicochemical; conditions: pH 5, 2 h; summary of the method: as §3
[21] = Drug degradation in 0.01 M phosphate buffer at pH 5 assessed as N-(2-Naphthoyl)-L-serine product formation at > 2 hrs by HPLC-UV-MS analysis; assay type: physicochemical; conditions: pH 5, 2 h; summary of the method: as §3
[22] = Drug degradation in 0.01 M phosphate buffer at pH 5 assessed as time required for N-(2-Naphthoyl)-L-serine product formation by HPLC-UV-MS analysis; assay type: physicochemical; summary of the method: as §3
[23] = Drug degradation in 0.01 M phosphate buffer at pH 5 assessed as O-(2-naphthoyl)-L-serine product formation by HPLC-UV-MS analysis; assay type: physicochemical; summary of the method: as §3
[24] = Drug degradation in 0.01 M phosphate-buffered saline at pH 7.4 assessed as 2-naphtholic acid product formation after 24 hrs by HPLC-UV-MS analysis; assay type: physicochemical; conditions: buffer, pH 7.4, 24 h; summary of the method: as §3

Chain of Albumin (P02769 whole entry): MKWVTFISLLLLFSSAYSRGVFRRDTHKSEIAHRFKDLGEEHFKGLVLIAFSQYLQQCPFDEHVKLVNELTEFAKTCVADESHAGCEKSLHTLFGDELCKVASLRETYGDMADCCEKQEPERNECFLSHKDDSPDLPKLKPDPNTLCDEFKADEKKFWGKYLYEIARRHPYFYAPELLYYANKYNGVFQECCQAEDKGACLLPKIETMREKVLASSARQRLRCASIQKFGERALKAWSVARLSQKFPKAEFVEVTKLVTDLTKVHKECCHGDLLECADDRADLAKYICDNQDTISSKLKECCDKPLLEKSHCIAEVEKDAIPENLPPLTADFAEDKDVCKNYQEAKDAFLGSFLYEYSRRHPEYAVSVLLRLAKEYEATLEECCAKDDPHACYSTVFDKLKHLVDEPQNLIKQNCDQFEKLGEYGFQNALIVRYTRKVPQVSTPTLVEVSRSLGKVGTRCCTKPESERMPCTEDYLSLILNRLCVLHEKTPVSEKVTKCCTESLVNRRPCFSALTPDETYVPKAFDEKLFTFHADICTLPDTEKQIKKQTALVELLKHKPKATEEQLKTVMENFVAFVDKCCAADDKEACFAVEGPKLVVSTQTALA

Row | SMILES | IC50 [1] | half-life (Albumin) | half-life [4] | half-life [13] | half-life [14] | half-life [15] | Drug degradation [16] | Drug degradation [17] | further results
1 | C[C@H]1OC(=O)[C@H]1NC(=O)OCc1ccccc1 | 10 µM |  |  |  |  |  |  |  | 
2 | C[C@@H]1OC(=O)[C@@H]1NC(=O)OC(C)(C)C | 0.22 µM | 129 min | 147 min | 241 min | 0.183 min | 122 min |  |  | half-life [2]: 0.34 min; half-life [3]: 32 min; half-life [5]: 7.13 min; half-life [6]: 4.7 min; half-life [7]: 11.5 min; half-life [8]: 4.19 min; half-life [9]: 3.29 min; half-life [10]: 13.8 min; half-life [11]: 2.99 min; half-life [12]: 0.53 min
3 | CCOC(=O)c1ccc2cc(C(=O)N[C@H]3COC3=O)ccc2c1 |  | 3.2 min | 20.9 min | 25.1 min | 1.25 min | 12.1 min | Active | Active | 
4 | O=C1OCC1CCCCc1ccccc1 (stereo not drawn) |  | 15.1 min | 114 min | 115 min | 0.233 min | 93.5 min |  |  | 
5 | O=C(N[C@H]1COC1=O)c1ccc2ccccc2c1 |  | < 1 min | 15.9 min | 19 min | < 0.167 min | 9.8 min | Active | Active | Time [18]: <= 2 hr; Drug degradation [19]: Active; Drug degradation [20]: Active; Drug degradation [21]: Active; Time [22]: <= 2 hr; Drug degradation [23]: Active; Drug degradation [24]: Active
6 | O=C(NCc1ccccc1)N[C@@H]1COC1=O | 49.2 µM |  |  |  |  |  |  |  | 
7 | O=C(N[C@H]1COC1=O)OCc1ccccc1 |  | 1.2 min | 30.5 min | 39.2 min | < 0.167 min | 26.7 min |  |  | 
8 | O=C(NC1CCC1)OCc1ccccc1 [CYCLOBUTYLCARBAMIC ACID BENZYL ESTER] | > 100 µM |  |  |  |  |  |  |  | 
9 | C[C@@H]1OC(=O)[C@@H]1NC(=O)OCc1ccccc1 | 1 µM | 5.1 min | 127 min | 185 min | < 0.167 min | 108 min |  |  | 
10 | O=C(N[C@H]1COC1=O)c1ccc(OCc2ccccc2)cc1 |  | 5.8 min | 18.8 min | 23.2 min | 1.08 min | 13.4 min | Active | Active | 
11 | O=C(N[C@H]1COC1=O)c1ccc(-c2ccccc2)cc1 |  | 3.3 min | 20.9 min | 28.4 min | 0.533 min | 12.6 min | Active | Active | 
12 | C[C@@H]1OC(=O)[C@@H]1NC(=O)OCCCCCc1ccccc1 | 0.13 µM | 11.4 min | 134 min | 194 min | < 0.167 min | 110 min |  |  | 
13 | C[C@H]1OC(=O)[C@H]1NC(=O)CCc1ccccc1 |  | 16 min | 100 min | 135 min | < 0.167 min | 73.8 min | Active | Active | 
